Assay results as given in ChEMBL document CHEMBL3792386, “Design, Synthesis, and Biological Evaluation of Novel Selenium (Se-NSAID) Molecules as Anticancer Agents” (J Med Chem, 2016).
pIC50: −log10 of the molar value. Calls of active or inactive are those of the source. The calls are words filed in the database; no cut-off is given here.

Assays:
[1] = system: NCI-H460; assay: Antiproliferative activity against human NCI-H460 cells assessed as reduction in cell viability after 24 hrs by MTT assay; type: functional, cell-based; settings: NCI-H460, 24 h
How it was run: (§1)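 3000 cells/well incubated in triplicate with serial concentrations of compound for 24, 48 or 72 h at 37 °C. MTT (5.0 mg/mL solution) added 3 h before the end. Formazan dissolved in DMSO, absorbance read at 570 and 630 nm. Viability normalised to vehicle control. IC50 from non-linear regression (variable slope), mean ± SD of triplicates.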

[2] = system: NCI-H460; assay: Antiproliferative activity against human NCI-H460 cells assessed as reduction in cell viability after 48 hrs by MTT assay; type: functional, cell-based; settings: NCI-H460, 48 h; how it was run: as §1
[3] = system: NCI-H460; assay: Antiproliferative activity against human NCI-H460 cells assessed as reduction in cell viability after 72 hrs by MTT assay; type: functional, cell-based; settings: NCI-H460, 72 h; how it was run: as §1
[4] = system: HepG2; assay: Antiproliferative activity against human HepG2 cells assessed as reduction in cell viability after 24 hrs by MTT assay; type: functional, cell-based; settings: HepG2, 24 h; how it was run: as §1
[5] = system: HepG2; assay: Antiproliferative activity against human HepG2 cells assessed as reduction in cell viability after 48 hrs by MTT assay; type: functional, cell-based; settings: HepG2, 48 h; how it was run: as §1
[6] = system: HepG2; assay: Antiproliferative activity against human HepG2 cells assessed as reduction in cell viability after 72 hrs by MTT assay; type: functional, cell-based; settings: HepG2, 72 h; how it was run: as §1
[7] = Antiproliferative activity against human SKOV3 cells assessed as reduction in cell viability after 24 hrs by MTT assay; type: functional, cell-based; settings: SK-OV-3, 24 h; how it was run: as §1
[8] = Antiproliferative activity against human SKOV3 cells assessed as reduction in cell viability after 72 hrs by MTT assay; type: functional, cell-based; settings: SK-OV-3, 72 h; how it was run: as §1
[9] = system: HCT-116; assay: Induction of cell cycle arrest in human HCT116 cells assessed as accumulation at S phase at 5 uM after 12 hrs by propidium iodide staining-based flow cytometry (reference value: 55%); type: functional
[10] = system: HCT-116; assay: Induction of cell cycle arrest in human HCT116 cells assessed as reduction of G2/M phase at 5 uM after 24 hrs by propidium iodide staining-based flow cytometry (reference value: 24%); type: functional; design: scale not given: the % may be the effect or the level left
[11] = system: HCT-116; assay: Induction of cell cycle arrest in human HCT116 cells assessed as accumulation at G1 phase at 5 uM after 24 hrs by propidium iodide staining-based flow cytometry (reference value: 28%); type: functional
[12] = system: HCT-116; assay: Induction of apoptosis in human HCT116 cells assessed as late apoptotic cells at 2.5 uM after 24 hrs by annexin V/7-ADD staining-based flow cytometry (reference value: 1.65%); type: functional
[13] = system: HCT-116; assay: Induction of apoptosis in human HCT116 cells assessed as live cells at 2.5 uM after 24 hrs by annexin V/7-ADD staining-based flow cytometry (reference value: 90.05%); type: functional
[14] = system: HCT-116; assay: Induction of apoptosis in human HCT116 cells assessed as early apoptotic cells at 2.5 uM after 24 hrs by annexin V/7-ADD staining-based flow cytometry (reference value: 5.20%); type: functional
[15] = system: HCT-116; assay: Induction of apoptosis in human HCT116 cells assessed as dead cells at 5 uM after 24 hrs by annexin V/7-ADD staining-based flow cytometry (reference value: 3.10%); type: functional
[16] = system: HCT-116; assay: Induction of apoptosis in human HCT116 cells assessed as late apoptotic cells at 5 uM after 24 hrs by annexin V/7-ADD staining-based flow cytometry (reference value: 1.65%); type: functional
[17] = system: HCT-116; assay: Induction of apoptosis in human HCT116 cells assessed as early apoptotic cells at 5 uM after 24 hrs by annexin V/7-ADD staining-based flow cytometry (reference value: 5.20%); type: functional
[18] = system: HCT-116; assay: Induction of apoptosis in human HCT116 cells assessed as early apoptotic cells at 2.5 uM after 24 hrs by 7-ADD and caspase 3/7 activity-based flow cytometry (reference value: 2.45%); type: functional
[19] = system: HCT-116; assay: Induction of apoptosis in human HCT116 cells assessed as dead cells at 5 uM after 24 hrs by 7-ADD and caspase 3/7 activity-based flow cytometry (reference value: 3.25%); type: functional
[20] = system: HCT-116; assay: Induction of apoptosis in human HCT116 cells assessed as late apoptotic cells at 5 uM after 24 hrs by 7-ADD and caspase 3/7 activity-based flow cytometry (reference value: 1.70%); type: functional
[21] = system: HCT-116; assay: Induction of apoptosis in human HCT116 cells assessed as late apoptotic cells at 10 uM after 24 hrs by 7-ADD and caspase 3/7 activity-based flow cytometry (reference value: 1.70%); type: functional
[22] = system: HCT-116; assay: Induction of apoptosis in human HCT116 cells assessed as live cells at 10 uM after 24 hrs by 7-ADD and caspase 3/7 activity-based flow cytometry (reference value: 92.60%); type: functional
[23] = system: HCT-116; assay: Induction of apoptosis in human HCT116 cells assessed as early apoptotic cells at 10 uM after 24 hrs by 7-ADD and caspase 3/7 activity-based flow cytometry (reference value: 2.45%); type: functional
[24] = system: HCT-116; assay: Induction of apoptosis in human HCT116 cells assessed as cleaved PARP level at 1 to 10 uM after 24 hrs by Western blot method; type: functional, cell-based
How it was run: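 HCT116 lysates after 24 h treatment made in RIPA buffer with protease and phosphatase inhibitors. Resolved by SDS-PAGE (4-12%), transferred to PVDF, probed for PARP with β-actin as loading control, detected by ECL.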

[25] = system: HCT-116; assay: Induction of ROS generation in human HCT116 cells at 10 uM after 6 hrs by flow cytometry (reference value: 6%); type: functional
[26] = system: HT-29; assay: Antiproliferative activity against human HT-29 cells assessed as reduction in cell viability after 72 hrs by MTT assay; type: functional, cell-based; settings: HT-29, 72 h; how it was run: as §1
[27] = system: MDA-MB-231; assay: Antiproliferative activity against human MDA-MB-231 cells assessed as reduction in cell viability after 24 hrs by MTT assay; type: functional, cell-based; settings: MDA-MB-231, 24 h; how it was run: as §1
[28] = system: MDA-MB-231; assay: Antiproliferative activity against human MDA-MB-231 cells assessed as reduction in cell viability after 48 hrs by MTT assay; type: functional, cell-based; settings: MDA-MB-231, 48 h; how it was run: as §1
[29] = Antiproliferative activity against human PANC1 cells assessed as reduction in cell viability after 24 hrs by MTT assay; type: functional, cell-based; settings: PANC-1, 24 h; how it was run: as §1
[30] = system: UACC-903; assay: Antiproliferative activity against human UACC-903 cells assessed as reduction in cell viability after 24 hrs by MTT assay; type: functional, cell-based; settings: UACC-903, 24 h; how it was run: as §1
[31] = system: UACC-903; assay: Antiproliferative activity against human UACC-903 cells assessed as reduction in cell viability after 72 hrs by MTT assay; type: functional, cell-based; settings: UACC-903, 72 h; how it was run: as §1
[32] = system: RKO; assay: Antiproliferative activity against human RKO cells assessed as reduction in cell viability after 48 hrs by MTT assay; type: functional, cell-based; how it was run: as §1
[33] = system: RKO; assay: Antiproliferative activity against human RKO cells assessed as reduction in cell viability after 72 hrs by MTT assay; type: functional, cell-based; how it was run: as §1
[34] = Antiproliferative activity against human HCT116 cells assessed as reduction in cell viability after 24 hrs by MTT assay; type: functional, cell-based; settings: HCT-116, 24 h; how it was run: as §1
[35] = Antiproliferative activity against human HCT116 cells assessed as reduction in cell viability after 48 hrs by MTT assay; type: functional, cell-based; settings: HCT-116, 48 h; how it was run: as §1
[36] = Antiproliferative activity against human HCT116 cells assessed as reduction in cell viability after 72 hrs by MTT assay; type: functional, cell-based; settings: HCT-116, 72 h; how it was run: as §1

SMILES: CC(=O)Oc1ccccc1C(=O)NCC[Se]C#N
- pIC50 [1]: < 4.30
- pIC50 [2]: 5.62
- pIC50 [3]: 5.89
- pIC50 [4]: 4.80
- pIC50 [5]: 5.30
- pIC50 [6]: 5.37
- pIC50 [7]: < 4.30
- pIC50 [8]: 5.36
- Activity [9]: 14%
- Activity [10]: 19%
- Activity [11]: 68%
- Activity [12]: 8.3%
- Activity [13]: 76.8%
- Activity [14]: 13.65%
- Activity [15]: 1.3%
- Activity [16]: 31.35%
- Activity [17]: 36.15%
- Activity [18]: 28.45%
- Activity [19]: 2.65%
- Activity [20]: 32.8%
- Activity [21]: 46.85%
- Activity [22]: 13.25%
- Activity [23]: 37.65%
- Activity [24]: Active
- Activity [25]: 16.54%
- pIC50 [26]: 5.68
- pIC50 [27]: 4.68
- pIC50 [28]: 5.26
- pIC50 [29]: 4.92
- pIC50 [30]: 4.61
- pIC50 [31]: 5.54
- pIC50 [32]: 5.66
- pIC50 [33]: 5.54
- pIC50 [34]: 4.79
- pIC50 [35]: 5.60
- pIC50 [36]: 5.68
